Active and inactive are the calls of the source. The rule behind the calls is not given here.
Assays:
[1] = biological target: T1, Tyrosine-protein phosphatase non-receptor type 11 (Homo sapiens, UniProt Q06124); experiment: Inhibition of SHP-2 (unknown origin)
T1 sequence (Q06124 whole entry): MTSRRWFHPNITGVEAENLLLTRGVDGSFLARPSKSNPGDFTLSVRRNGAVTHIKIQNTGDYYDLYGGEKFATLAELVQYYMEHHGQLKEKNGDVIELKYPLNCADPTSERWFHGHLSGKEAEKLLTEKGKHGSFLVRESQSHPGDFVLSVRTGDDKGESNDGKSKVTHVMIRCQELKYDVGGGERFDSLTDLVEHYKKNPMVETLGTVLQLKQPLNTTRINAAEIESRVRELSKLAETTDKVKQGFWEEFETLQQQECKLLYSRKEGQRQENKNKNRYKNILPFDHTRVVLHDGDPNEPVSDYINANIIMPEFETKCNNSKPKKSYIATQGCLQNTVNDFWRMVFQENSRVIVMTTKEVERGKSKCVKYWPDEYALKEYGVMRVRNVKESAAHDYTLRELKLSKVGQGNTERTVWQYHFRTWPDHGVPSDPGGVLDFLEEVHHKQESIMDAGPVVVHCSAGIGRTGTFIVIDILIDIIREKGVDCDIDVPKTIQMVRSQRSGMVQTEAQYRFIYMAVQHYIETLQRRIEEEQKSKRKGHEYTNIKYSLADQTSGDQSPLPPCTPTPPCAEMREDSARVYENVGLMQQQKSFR

[2] = biological target: T2, Tyrosine-protein phosphatase non-receptor type 1 (Rattus norvegicus) (UniProt P20417); experiment: Inhibition of PTP1B in rat L6 cells assessed as insulin-induced Akt phosphorylation at 5 to 10 uM preincubated for 2 hrs followed by insulin challenge for 10 mins by Western blotting analysis; assay type: cell-based
T2 sequence (whole entry): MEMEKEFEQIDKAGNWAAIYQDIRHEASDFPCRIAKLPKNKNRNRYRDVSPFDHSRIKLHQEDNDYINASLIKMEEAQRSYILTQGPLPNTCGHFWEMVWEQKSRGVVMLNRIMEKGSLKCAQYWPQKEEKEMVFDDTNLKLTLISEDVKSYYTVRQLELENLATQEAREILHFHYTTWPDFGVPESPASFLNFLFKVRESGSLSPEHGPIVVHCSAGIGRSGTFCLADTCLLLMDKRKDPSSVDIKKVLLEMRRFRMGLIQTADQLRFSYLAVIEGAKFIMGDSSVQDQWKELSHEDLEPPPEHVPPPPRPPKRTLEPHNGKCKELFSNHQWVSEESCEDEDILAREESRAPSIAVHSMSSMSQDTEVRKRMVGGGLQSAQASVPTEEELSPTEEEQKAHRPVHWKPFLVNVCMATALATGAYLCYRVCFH
Outline: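 Rat L6 myoblasts were differentiated in DMEM with 2% FBS and used as myotubes 5–7 days later. They were serum-starved 2 h, treated with compound 2 h (0.2% DMSO vehicle), then given 10 nM insulin for 10 min. Lysates were run on 8% SDS-PAGE and immunoblotted for phospho-Akt (Ser473), with β-actin as loading control.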

[3] = biological target: T3, Tyrosine-protein phosphatase non-receptor type 1 (Homo sapiens, UniProt P18031); experiment: Inhibition of GST-tagged PTP1B (unknown origin) using pNPP as substrate measured for 2 mins by colorimetric analysis
T3 sequence (P18031 whole entry): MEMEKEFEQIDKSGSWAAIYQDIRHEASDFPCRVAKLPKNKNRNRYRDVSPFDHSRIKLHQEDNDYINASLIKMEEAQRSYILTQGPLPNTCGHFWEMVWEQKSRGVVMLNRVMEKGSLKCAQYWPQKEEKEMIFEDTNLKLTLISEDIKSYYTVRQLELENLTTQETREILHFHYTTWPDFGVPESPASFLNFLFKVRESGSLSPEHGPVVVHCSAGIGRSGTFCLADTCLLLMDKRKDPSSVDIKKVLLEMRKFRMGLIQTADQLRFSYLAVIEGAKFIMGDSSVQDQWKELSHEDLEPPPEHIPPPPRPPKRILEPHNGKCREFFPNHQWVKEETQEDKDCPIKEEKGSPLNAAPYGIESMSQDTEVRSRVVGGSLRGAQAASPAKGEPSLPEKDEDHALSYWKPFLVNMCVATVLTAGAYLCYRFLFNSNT

[4] = biological target: T4, Tyrosine-protein phosphatase non-receptor type 1 (Homo sapiens) (UniProt P18031); experiment: Inhibition of PTP1B (unknown origin) expressed in CHO cells over-expressing human IR assessed as increase in insulin-mediated IR-beta phosphorylation preincubated for 2 hrs followed by insulin challenge for 10 mins by Western blotting analysis; assay type: cell-based
T4 sequence (whole entry): T3 sequence (P18031 whole entry)
Outline: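 CHO cells overexpressing human IR, grown in Ham's F-12 with 10% FBS at 37 °C, 5% CO2. Cells were serum-starved 2 h, then exposed to compound for 2 h (0.2% DMSO vehicle; 1 mM sodium orthovanadate as positive control). They were then stimulated with 10 nM insulin for 10 min. Lysates were run on 8% SDS-PAGE and immunoblotted with anti-pTyr, using β-actin as the loading control.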

In the case of `O=C(CCc1c[nH]c2ccccc12)N[C@@H](Cc1ccc(OCc2ccccc2)cc1)c1nc(C(=O)Nc2cc(F)ccc2C(=O)O)c(-c2ccccc2)s1`, the IC50 [1] is reported as 9.89 µM, the inhibition [2] is reported as “Active” and the IC50 [3] is reported as 0.54 µM. For the same compound, the inhibition [4] was “Dose-dependent effect”.
